Screening results deposited in PubChem by several laboratories.
An excerpt weighted towards active compounds, which were near 1.1% of everything screened.
PMI act hi M6P: activators of human phosphomannose isomerase at near-saturating mannose 6-phosphate | coupled PMI enzyme assay, resazurin fluorescence, 20 min; hits give high values; 1 = untreated enzyme, 0 = substrate-free blank | activation factor at 20 µM | hit rate 0.34% among 190,000 | P34949;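 active = activation factor of 2 or more at 20 µM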
Target sequence (P34949 whole entry, looked up): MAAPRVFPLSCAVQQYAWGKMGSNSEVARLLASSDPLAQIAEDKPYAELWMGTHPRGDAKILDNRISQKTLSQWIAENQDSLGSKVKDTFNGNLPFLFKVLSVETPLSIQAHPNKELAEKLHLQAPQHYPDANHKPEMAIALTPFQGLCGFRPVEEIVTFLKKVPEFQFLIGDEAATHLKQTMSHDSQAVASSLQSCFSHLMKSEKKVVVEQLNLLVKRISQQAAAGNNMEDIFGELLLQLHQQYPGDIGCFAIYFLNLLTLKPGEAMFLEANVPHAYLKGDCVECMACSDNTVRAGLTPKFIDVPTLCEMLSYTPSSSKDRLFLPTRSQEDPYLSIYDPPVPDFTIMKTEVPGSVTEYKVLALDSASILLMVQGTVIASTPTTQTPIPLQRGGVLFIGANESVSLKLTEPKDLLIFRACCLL
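assay system = human phosphomannose isomerase with PGI, G6PDH, diaphorase coupling enzymes | quantity = 15 ng/mL PMI | incubation = enzyme reaction with compound 20 min at room temperature | medium = HEPES pH 7.4 buffer with MgCl2 and Tween-20 | compound dosing = one concentration, 20 µM, in 1% DMSO | measured by = Diaphorase-driven resazurin-to-resorufin fluorescence, excitation 544, emission 590 nm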
DTT redox prof: compounds producing H2O2 with reducing agent – biochemical, NIH compound library profiling, artefact control for MLSCN library redox annotation, primary screen; hit rate 0.03% among 200,000; activation, % at 10 µM; AID 878; DTT-dependent redox cycling H2O2, phenol red/HRP absorbance; 100% = 100 µM peroxide control, 0% = buffer;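 active = activation of at least 50% relative to the plate's high and low controls in the primary single-dose screen; inactive = activation below 50%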;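 also: compound incubated with DTT at 0.8 mM final as the reducing agent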
Diaph act CS: diaphorase activation or chemical reduction counter-screen | Diaphorase/resazurin coupled assay, resorufin fluorescence, 16 min; hits give high values; 1 = vehicle wells, 0 = NADH-free wells | activation factor at 20 µM | hit rate 0.005% among 190,000 | AID 1229;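 active = diaphorase activity raised at least twofold by the compound at 20 µM; inactive = activation factor below 2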
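Assay system: bacterial diaphorase enzyme (C. kluyveri) / Input: enzyme 0.07 U/mL final / Medium: 50 mM HEPES pH 7.4 with 4.542 mM MgCl2, 0.005% Tween 20 / Doses: single compound dose of 20 µM, 1% DMSO final / Incubation: 16 min enzyme reaction, ambient temperature / Signal: fluorescence, excitation 544 nm and emission 590 nm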
G6PDH counter: L. mesenteroides G6PDH inhibition counter-screen. Purified L. mesenteroides G6PDH, diaphorase/resazurin coupled fluorescence, 45 min. inhibition, % at 5 µM. hit rate 0.12% among 200,000. AID 1020; in the data active = inhibition above about 50%
PMI activator: phosphomannose isomerase (human) activation | P34949 | purified human PMI, coupled resazurin fluorescence, 20 min; hits give high values; 1 = vehicle control, 0 substrate-free wells | activation factor at 20 µM | hit rate 0.005% among 190,000 | AID 1214;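 active = activation factor of 2 or more at 20 µM, relative to plate controls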
Diaph inh CS: inhibits diaphorase or chemically oxidizes, flagging diaphorase assay artifacts; hit rate 0.69% among 190,000; AID 1217; inhibition, % at 20 µM; diaphorase resazurin-to-resorufin fluorescence, NADH, 16 min; bacterial (C. kluyveri) enzyme, not human;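 active = primary screen inhibition at 20 µM above a set limit, cut at about 50% in these data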;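 also: plate controls were DMSO with full reaction for no effect and wells lacking NADH for full effect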
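Assay system – diaphorase enzyme from Clostridium kluyveri · Amount – diaphorase 0.14 U/mL (working solution) · Times – reaction incubation of 16 min at room temperature · Controls – No-NADH positive control and DMSO neutral control · Signal – resorufin fluorescence 544/590 nm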
An asterisk follows results filed as active.

`Cc1ccccc1NC(=S)N(Cc1ccco1)C(C)c1ccccn1` (configuration not stated) gave PMI act hi M6P 1, DTT redox prof 1.0, Diaph act CS 1, G6PDH counter 2.8, PMI activator 0.9 and Diaph inh CS -0.1.
`O=c1c(-c2ccccc2)c(O)c2c(n1-c1ccccc1)CCCC2` gave PMI act hi M6P 0.9, DTT redox prof -0.3, Diaph act CS 0.9, G6PDH counter 9.3, PMI activator 1 and Diaph inh CS 5.8.
Screening Cc1nc(-c2c(C(F)(F)F)noc2-c2ccc(O)cc2O)cs1 returned PMI act hi M6P 0.9, DTT redox prof 2.2, Diaph act CS 0.9, G6PDH counter 2.1, PMI activator 0.9 and Diaph inh CS 13.4.
For CCC1=NN2C(=N)/C(=C\c3ccc(SCc4ccco4)o3)C(=O)N=C2S1 the results were PMI act hi M6P 1.4, DTT redox prof 1.0, Diaph act CS 0.4, G6PDH counter 0.9, PMI activator 1.1 and Diaph inh CS 55.5*.
`Oc1ccccc1/C=N/Nc1ccccc1` gave PMI act hi M6P 2.3*, DTT redox prof -0.4, Diaph act CS 0.8, G6PDH counter 2.7, PMI activator 1.6 and Diaph inh CS 19.9.
Screening Cc1ccc(C(=O)NS(=O)(=O)c2ccc(N=NN(C)C)cc2)cc1 returned PMI act hi M6P 2*, DTT redox prof -0.7, Diaph act CS 1.1, G6PDH counter 13.5, PMI activator 1.6 and Diaph inh CS -10.2.
For O=[N+]([O-])c1ccc(O)c(/C=N/Nc2ccccc2Cl)c1 the results were PMI act hi M6P 2.2*, DTT redox prof -1.4, Diaph act CS 0.9, G6PDH counter -2.0, PMI activator 1.7 and Diaph inh CS 8.8.
Screening O=C(O)c1ccc(N2CCCCS2(=O)=O)cc1 returned PMI act hi M6P 0.9, DTT redox prof -0.1, Diaph act CS 0.9, G6PDH counter 0.1, PMI activator 1 and Diaph inh CS 8.3.
Screening CCO/C=C1/C(=O)N(C(C)=O)c2ccccc21 returned PMI act hi M6P 2.6*, DTT redox prof -2.4, Diaph act CS 1.1, G6PDH counter 3.9, PMI activator 1.7 and Diaph inh CS -7.2.
Screening CCn1c(C)nc2cc(C(=O)N/N=C/c3cccc(O)c3O)ccc21 returned PMI act hi M6P 0.3, DTT redox prof -0.2, Diaph act CS 0.3, G6PDH counter 48.9, PMI activator 0.3 and Diaph inh CS 72.4*.
`O=C(CCCN1C(=O)c2cccc3cccc(c23)C1=O)NC1CCS(=O)(=O)C1` (configuration not stated) gave DTT redox prof 0.1 and G6PDH counter 8.5.
O=C(NNC(=O)c1cc(-c2ccccc2)n(-c2ccccc2)n1)c1cccc([N+](=O)[O-])c1 was read as PMI act hi M6P 1.1, DTT redox prof 0.2, Diaph act CS 0.9, G6PDH counter -12.6, PMI activator 1 and Diaph inh CS 8.4.
For Cn1c(C(=O)NC2CC2)cc2c(=O)n(C)c3ccccc3c21 the results were PMI act hi M6P 1, DTT redox prof -0.9, Diaph act CS 0.9, G6PDH counter 4.4, PMI activator 1 and Diaph inh CS 8.7.
`COc1ccc(OC)c(-c2cc(C(=O)NCc3ccc(Cl)cc3)no2)c1` gave PMI act hi M6P 1, DTT redox prof 0.0, Diaph act CS 1, G6PDH counter 11.6, PMI activator 1.2 and Diaph inh CS -0.7.
Screening Cc1ccc(O)c(NC2=C(Cl)C(=O)N(Cc3ccccc3)C2=O)c1 returned PMI act hi M6P 0.8, DTT redox prof -0.7, Diaph act CS 0.5, G6PDH counter 11.8, PMI activator 0.7 and Diaph inh CS 50.9*.
Cc1cc(=O)c2c(O)c(O)ccc2o1 was read as PMI act hi M6P 0.4, DTT redox prof 0.8, Diaph act CS 0.3, G6PDH counter 49.7, PMI activator 0.2 and Diaph inh CS 72.3*.
`C=CCc1cccc2cc(C(=O)O)c(=O)oc12` gave PMI act hi M6P 1, DTT redox prof 0.0, Diaph act CS 0.9, G6PDH counter 3.2, PMI activator 1 and Diaph inh CS 6.6.
`Cn1c(C(=O)Nc2ccc3c(c2)OCCO3)cc2c(=O)n(C)c3ccccc3c21` gave PMI act hi M6P 0.9, DTT redox prof -0.7, Diaph act CS 0.5, G6PDH counter -6.2, PMI activator 0.9 and Diaph inh CS 54.4*.
`CC(=O)/C(=N/Nc1ccccc1C)N1CCOCC1` gave PMI act hi M6P 2.4*, DTT redox prof -6.4, Diaph act CS 0.8, G6PDH counter -4.0, PMI activator 1.5 and Diaph inh CS 15.5.
COc1ccccc1NS(=O)(=O)c1cccc(NC(=O)Cc2cccs2)c1 was read as PMI act hi M6P 1, DTT redox prof 0.2, Diaph act CS 0.8, G6PDH counter -19.7, PMI activator 0.9 and Diaph inh CS 16.2.
`CCOC(=O)c1c(OCC)[nH]c2c1cc(O)c1ccccc12` gave PMI act hi M6P 0.5, DTT redox prof -0.2, Diaph act CS 0.3, G6PDH counter 7.7, PMI activator 0.7 and Diaph inh CS 74.0*.
CCOC(=O)C1CCN(c2ccc([N+](=O)[O-])c(C(C)=O)c2)CC1 was read as PMI act hi M6P 0.9, DTT redox prof -1.6, Diaph act CS 0.8, G6PDH counter 5.0, PMI activator 0.9 and Diaph inh CS 20.3.
For CN=c1scc(C)n1/N=C/c1ccc(O)c(O)c1O the results were PMI act hi M6P 0.2, DTT redox prof -0.7, Diaph act CS 0.2, G6PDH counter 40.7, PMI activator 0.2 and Diaph inh CS 75.6*.
CCOC(=O)c1cc(C)[nH]c(=S)c1C#N was read as PMI act hi M6P 1.4, DTT redox prof -2.1, Diaph act CS 0.5, G6PDH counter -5.1, PMI activator 1 and Diaph inh CS 51.8*.
Screening COCCn1c(=O)[nH]c(=O)c2c1nc(-c1cc(Br)c3c(c1)OCO3)n2Cc1ccccc1 returned PMI act hi M6P 1.1, DTT redox prof -0.8, Diaph act CS 0.9, G6PDH counter 1.1, PMI activator 1 and Diaph inh CS 12.6.
Cn1c(/N=C/c2c(O)ccc3ccccc23)nc2ccccc21 was read as PMI act hi M6P 0.2, DTT redox prof 1.5, Diaph act CS 0.2, G6PDH counter 11.8, PMI activator 0.1 and Diaph inh CS 77.3*.
